{"source": "ChEMBL document CHEMBL1255392", "about": "“Pharmacokinetics of acyclovir and its metabolites in cerebrospinal fluid and systemic circulation after administration of high-dose valacyclovir in subjects with normal and impaired renal function” (Antimicrob Agents Chemother, 2010)", "key": {"Homo sapiens [1]": {"test_system": "Homo sapiens", "experiment": "AUC (0 to 12 hrs) in human systemic circulation with chronic kidney disease assessed as CMMG level at 1500 mg, po every 12 hrs measured after fifth dose by LC/MS", "format": "ADME, organism-based", "set-up": "dose 1500 mg, time < 12 hr, route oral", "settings": "in vivo", "summary_of_the_method": "(§1)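 Three CKD adults (CrCl ~15–30 ml/min) fasted around the final dose. Lumbar intrathecal catheter CSF and EDTA venous blood were taken predose and at 0.5–8 h plus 12 h, then stored at −70°C. Metabolites in serum/CSF were measured by SPE with isotope-labelled internal standards, reversed-phase HPLC and positive-ion MRM MS.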"}, "Homo sapiens [2]": {"test_system": "Homo sapiens", "experiment": "Cmax in human systemic circulation with normal renal function assessed as CMMG level at 2000 mg, po every 6 hrs measured after fifth dose by LC/MS", "format": "ADME, organism-based", "set-up": "dose 2000 mg, route oral", "settings": "in vivo", "summary_of_the_method": "(§2)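 Six volunteers with normal renal function fasted from 8 h before to 2 h after the fifth dose. Intrathecal-catheter CSF and venous blood were sampled at 0–8 h and stored at −70°C. Noncompartmental Cmax, tmax and AUCτ (0–6 h) were derived; Cavg = AUCτ/τ.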"}, "Homo sapiens [3]": {"test_system": "Homo sapiens", "experiment": "Tmax in human systemic circulation with chronic kidney disease assessed as CMMG level at 1500 mg, po every 12 hrs measured after fifth dose by LC/MS", "format": "ADME, organism-based", "settings": "in vivo", "summary_of_the_method": "as §1"}, "Homo sapiens [4]": {"test_system": "Homo sapiens", "experiment": "Drug level in human CSF with normal renal function assessed as CMMG level at 2000 mg, po every 6 hrs measured after fifth dose by LC/MS", "format": "ADME, organism-based", "settings": "in vivo, read-out: Drug uptake", "summary_of_the_method": "as §2"}, "Homo sapiens [5]": {"test_system": "Homo sapiens", "experiment": "Cmax in human CSF with normal renal function assessed as CMMG level at 2000 mg, po every 6 hrs measured after fifth dose by LC/MS", "format": "ADME, organism-based, Cerebrospinal fluid", "set-up": "dose 2000 mg, route oral", "settings": "in vivo", "summary_of_the_method": "as §2"}, "Homo sapiens [6]": {"test_system": "Homo sapiens", "experiment": "Tmax in human systemic circulation with normal renal function assessed as CMMG level at 2000 mg, po every 6 hrs measured after fifth dose by LC/MS", "format": "ADME, organism-based", "settings": "in vivo", "summary_of_the_method": "as §2"}, "Homo sapiens [7]": {"test_system": "Homo sapiens", "experiment": "Cmax in human systemic circulation with chronic kidney disease assessed as CMMG level at 1500 mg, po every 12 hrs measured after fifth dose by LC/MS", "format": "ADME, organism-based", "set-up": "dose 1500 mg, route oral", "settings": "in vivo", "summary_of_the_method": "as §1"}, "Homo sapiens [8]": {"test_system": "Homo sapiens", "experiment": "AUC (0 to 6 hrs) in human CSF with normal renal function assessed as CMMG level at 2000 mg, po every 6 hrs measured after fifth dose by LC/MS", "format": "ADME, organism-based", "set-up": "time < 6 hr, dose 2000 mg, route oral", "settings": "in vivo", "summary_of_the_method": "as §2"}, "Homo sapiens [9]": {"test_system": "Homo sapiens", "experiment": "Ratio of Cmax in human CSF to Cmax in human plasma with normal renal function assessed as CMMG level at 2000 mg, po every 6 hrs measured after fifth dose by LC/MS", "format": "ADME, organism-based", "summary_of_the_method": "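For each normal-renal-function subject, the metabolite CSF Cmax was divided by the serum Cmax from samples taken 0–8 h after the fifth dose. Both were measured by LC/MS with isotope-labelled internal standards, and the ratio is given as mean ± SD.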"}, "Homo sapiens [10]": {"test_system": "Homo sapiens", "experiment": "Drug level in human plasma with normal renal function assessed as CMMG level at 2000 mg, po every 6 hrs measured after fifth dose by LC/MS", "format": "ADME, organism-based", "settings": "in vivo, read-out: Drug uptake", "summary_of_the_method": "as §2"}, "Homo sapiens [11]": {"test_system": "Homo sapiens", "experiment": "AUC (0 to 12 hrs) in human CSF with chronic kidney disease assessed as CMMG level at 1500 mg, po every 12 hrs measured after fifth dose by LC/MS", "format": "ADME, organism-based", "set-up": "time < 12 hr, dose 1500 mg, route oral", "settings": "in vivo", "summary_of_the_method": "as §1"}, "Homo sapiens [12]": {"test_system": "Homo sapiens", "experiment": "Tmax in human CSF with normal renal function assessed as CMMG level at 2000 mg, po every 6 hrs measured after fifth dose by LC/MS", "format": "ADME, organism-based, Cerebrospinal fluid", "settings": "in vivo", "summary_of_the_method": "as §2"}, "Homo sapiens [13]": {"test_system": "Homo sapiens", "experiment": "AUC (0 to 6 hrs) in human systemic circulation with normal renal function assessed as CMMG level at 2000 mg, po every 6 hrs measured after fifth dose by LC/MS", "format": "ADME, organism-based, Plasma", "set-up": "dose 2000 mg, time < 6 hr, route oral", "settings": "in vivo", "summary_of_the_method": "as §2"}, "Homo sapiens [14]": {"test_system": "Homo sapiens", "experiment": "Cmax in human CSF with chronic kidney disease assessed as CMMG level at 1500 mg, po every 12 hrs measured after fifth dose by LC/MS", "format": "ADME, organism-based, Cerebrospinal fluid", "set-up": "dose 1500 mg, route oral", "settings": "in vivo", "summary_of_the_method": "as §1"}, "Homo sapiens [15]": {"test_system": "Homo sapiens", "experiment": "Tmax in human CSF with chronic kidney disease assessed as CMMG level at 1500 mg, po every 12 hrs measured after fifth dose by LC/MS", "format": "ADME, organism-based, Cerebrospinal fluid", "settings": "in vivo", "summary_of_the_method": "as §1"}, "Homo sapiens [16]": {"test_system": "Homo sapiens", "experiment": "Drug level in human CSF with chronic kidney disease assessed as CMMG level at 1500 mg, po every 12 hrs measured after fifth dose by LC/MS", "format": "ADME, organism-based", "settings": "in vivo, read-out: Drug uptake", "summary_of_the_method": "as §1"}, "Homo sapiens [17]": {"test_system": "Homo sapiens", "experiment": "Drug level in human plasma with chronic kidney disease assessed as CMMG level at 1500 mg, po every 12 hrs measured after fifth dose by LC/MS", "format": "ADME, organism-based", "settings": "in vivo, read-out: Drug uptake", "summary_of_the_method": "as §1"}, "Homo sapiens [18]": {"test_system": "Homo sapiens", "experiment": "Ratio of Cmax in human CSF to Cmax in human plasma with chronic kidney disease assessed as CMMG level at 1500 mg, po every 12 hrs measured after fifth dose by LC/MS", "format": "ADME, organism-based"}}}
{"compound": "Nc1nc2c(ncn2COCC(=O)O)c(=O)[nH]1", "values": [{"measurement": "AUC", "setting": "Homo sapiens [1]", "result": 148, "unit": "µM·h"}, {"measurement": "Cmax", "setting": "Homo sapiens [2]", "result": 4.1, "unit": "µM"}, {"measurement": "Tmax", "setting": "Homo sapiens [3]", "result": 4.3, "unit": "h"}, {"measurement": "concentration", "setting": "Homo sapiens [4]", "result": 0.07, "unit": "µM"}, {"measurement": "Cmax", "setting": "Homo sapiens [5]", "result": 0.095, "unit": "µM"}, {"measurement": "Tmax", "setting": "Homo sapiens [6]", "result": 3.3, "unit": "h"}, {"measurement": "Cmax", "setting": "Homo sapiens [7]", "result": 15, "unit": "µM"}, {"measurement": "AUC", "setting": "Homo sapiens [8]", "result": 0.42, "unit": "µM·h"}, {"measurement": "Ratio", "setting": "Homo sapiens [9]", "result": 0.025}, {"measurement": "concentration", "setting": "Homo sapiens [10]", "result": 2.9, "unit": "µM"}, {"measurement": "AUC", "setting": "Homo sapiens [11]", "result": 3.8, "unit": "µM·h"}, {"measurement": "Tmax", "setting": "Homo sapiens [12]", "result": 1.8, "unit": "h"}, {"measurement": "AUC", "setting": "Homo sapiens [13]", "result": 17, "unit": "µM·h"}, {"measurement": "Cmax", "setting": "Homo sapiens [14]", "result": 0.37, "unit": "µM"}, {"measurement": "Tmax", "setting": "Homo sapiens [15]", "result": 6.7, "unit": "h"}, {"measurement": "concentration", "setting": "Homo sapiens [16]", "result": 0.31, "unit": "µM"}, {"measurement": "concentration", "setting": "Homo sapiens [17]", "result": 12, "unit": "µM"}, {"measurement": "Ratio", "setting": "Homo sapiens [18]", "result": 0.025}]}
